An excerpt weighted towards active compounds, which were near 1.9% of everything screened.
aDG glyco act – alpha-DG glycosylation activation; Pro5-aDG cells, alpha-DG glycosylation AlphaScreen (IIH6); 0% Pro5, 100% B10-LARGE cell signal; activation, % at 10 µM; 360,000 compounds, 0.22% hits; AID 624168;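 active = activation of at least 8% versus controls, or a plate z-score of at least 8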;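 note: Pro5 are CHO cells carrying HIG-tagged alpha-DG that lacks glycosylation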
Vif inh – inhibitors of HIV Vif. AID 602346. HEK293T cells, Vif self-association by quenched fluorescence, imaging, 24 h. 340,000 compounds, 0.35% hits. inhibition, % at 7.49 µM; in the data active = inhibition above about 50%, passing the limit was not always enough; inconclusive = no clear call, values can overlap the other calls; inactive = below about 31%
UCH37 inh – blocks the human deubiquitinase UCH37 | Q9Y5K5 | purified proteasome/UCH37, Ub-AMC cleavage fluorescence | inhibition, % (concentration not given with the values) | 330,000 compounds, 0.33% hits;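 active = mean inhibition over replicate wells above about 20%, limit read from the data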;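 note: 0% = compound-free wells with enzyme and 100% = wells lacking proteasome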
Target sequence (Q9Y5K5 whole entry, looked up): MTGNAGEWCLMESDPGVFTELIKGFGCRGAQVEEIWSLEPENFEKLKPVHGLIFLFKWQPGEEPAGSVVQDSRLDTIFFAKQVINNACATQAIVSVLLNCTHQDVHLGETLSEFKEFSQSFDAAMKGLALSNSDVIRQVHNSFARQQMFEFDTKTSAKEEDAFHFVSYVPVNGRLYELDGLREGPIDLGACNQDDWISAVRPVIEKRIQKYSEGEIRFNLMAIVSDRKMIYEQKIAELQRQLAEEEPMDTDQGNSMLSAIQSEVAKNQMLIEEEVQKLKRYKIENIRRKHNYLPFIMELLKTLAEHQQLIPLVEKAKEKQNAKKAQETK
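System: Proteasome-associated human UCH37 deubiquitinase; Input: 0.15 nM proteasome in added enzyme buffer; Also added: Ub-AMC substrate from 1 µM stock; Incubation: 30 min compound-proteasome preincubation then 25 min substrate reaction, room temperature; Detection: fluorescence, ex 355 nm, em 460 nm; Read-out: % inhibition of Ub-AMC cleavage fluorescence; Benchmarks: no-proteasome and no-compound wells.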
MsrA inh – inhibits bovine methionine sulfoxide reductase A; 360,000 compounds, 0.75% hits; inhibition, % at 15.5 µM; purified bovine MsrA, absorbance read-out; AID 651718; in the data active = inhibition above about 4.5%;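 note: 0% = vehicle wells with enzyme and 100% = reference inhibitor wells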
N-glyco inh – blocks N-linked glycosylation in D54 reporter cells. D54 ERlucT glycosylation luciferase reporter, 24 h; percent of 100 nM tunicamycin response. reporter increase, % at 12.5 µM. 360,000 compounds, 0.23% hits. AID 588692;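 active = mean luciferase reporter signal, scaled so untreated is 0 and the glycosylation-blocking control 100, at or above a set limit in every replicate; inconclusive = mean reaches the limit but not every replicate does; inactive = mean below the limit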;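 note: luciferase carries N-glycosylation sites so blocking glycosylation raises the light; 0% = median of neutral control wells and 100% = median of 100 nM tunicamycin wells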
MsrA act – activators of bovine methionine sulfoxide reductase A; 360,000 compounds, 0.3% hits; AID 602163; activation, % at 10.6 µM; purified bovine MsrA, absorbance read-out; in the data active = activation above about 7.5%;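 note: 0% = vehicle and 100% = reference activator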
An asterisk follows results filed as active; ? = inconclusive; · = no result shown.

SMILES	aDG glyco act	Vif inh	UCH37 inh	MsrA inh	N-glyco inh	MsrA act
CC1Cc2cc(/C=C3/SC(N4CCC(C(N)=O)CC4)=NC3=O)ccc2O1 (stereo unspecified)	0	21	5	4.6*	4	-3
COC(=O)c1c(NC(=O)CSc2nnc(CNc3ccc(Cl)cc3)o2)sc(C)c1C	0	72*	-3	0	0	4
C=CCNC(=S)NN=Cc1ccc(-c2ccc(OC)cc2)o1	·	·	-34	·	·	·
Cc1ccc(C(=O)Nc2nc3ccc(S(C)(=O)=O)cc3s2)o1	0	1	7	4	-5	0
COc1cccc(SCc2noc(C(=O)NCCN(C)C)c2C(=O)NCCN(C)C)c1	0	15	32*	0	1	-1
CC(=NNc1ccc2nncn2n1)c1ccc(Cl)s1	·	·	9	·	·	·
O=C(CC1S/C(=N/N=C/C=C/c2ccccc2)NC1=O)Nc1ccc(Cl)c(Cl)c1 (stereo unspecified)	0	0	·	0	-3	-2
C=CCN1C(=O)/C(=C2/Sc3ccccc3N2CC)SC1=S	0	85*	3	-2	-2	-1
CC(C)(C)NCC(=O)NN=Cc1ccc(OCc2ccccc2)cc1	·	·	5	·	·	·
COC(=O)c1[nH]c2ccc(F)cc2c1NS(=O)(=O)c1ccc(OC)cc1OC	0	2	5	1	-1	-1
COc1cc2c(cc1OC)C(c1ccccc1)N(C(=O)c1ccco1)CC2 (stereo unspecified)	0	20	6	1	34*	-1
Cc1cc(-c2nnc3n2N=C(c2ccc(-c4ccccc4)cc2)CS3)n[nH]1	2	-4	5	1	37*	-5
CCCCCCCCCCCCCCCCCCNc1ccn(C2OC(COP(=O)(O)OCC3OC(n4cc(F)c(=O)[nH]c4=O)CC3O)C(O)C2O)c(=O)n1 (stereo unspecified)	0	12	·	-1	35*	-1
COc1ccccc1-c1cc(C(F)(F)F)nc(S(=O)(=O)CCCC(=O)Nc2cc(C)on2)n1	0	60*	-29	-1	-17	-4
CC(=O)C1=C(C)NC(SCC(=O)c2ccc(Cl)cc2)=C(C#N)C1c1ccco1 (stereo unspecified)	1	58*	0	2	-5	-9
O=C(Nc1ccc(N2CCCC2)c(Cl)c1)c1ccc([N+](=O)[O-])o1	0	22	0	0	46*	-4
Cc1ccc2c(c1)C(=O)CCN2	0	51*	0	0	2	-9
COc1ccccc1NC(=O)Cn1c(O)c(N=NC(=O)c2ccccc2O)c2ccccc21	-1	116*	16	-1	1	-2
Cc1cc(C(F)(F)F)nn1CC(=O)N(C)C1CCCCC1	0	-3	32*	1	3	2
COc1cccc(NC(=O)/C=C/c2ccco2)c1	0	-3	9	4.6*	-1	-3
COc1cc(C(=O)N2CCN(C(=O)COc3ccc4ccccc4c3)CC2)cc(OC)c1OC	0	·	28*	-1	3	-1
O=c1nc(NN=C/C=C/c2ccccc2)cn[nH]1	·	·	-5	·	·	·
CCOC(=O)C(=O)NN=Cc1ccc(F)cc1	·	·	5	·	·	·
O=C(COC(=O)C1CC(=O)N(c2ccc3c(c2)OCCO3)C1)NC1CCCc2ccccc21 (stereo unspecified)	0	-26	22*	-1	0	-2
COc1cccc(C=NNC(=O)CCn2c3ccccc3c3ccccc32)c1	·	·	-1	·	·	·
SMILES	aDG glyco act	Vif inh	UCH37 inh	MsrA inh	N-glyco inh	MsrA act
CC(C)(Cc1ccc(O)cc1)NC(=O)CC(=O)NN=Cc1ccc([N+](=O)[O-])cc1	·	·	7	·	·	·
C=CCOc1ccccc1C=c1sc2nc(-c3oc4ccccc4c3C)nn2c1=O	·	·	2	·	·	·
CCC1(C)Cc2c(C#N)c(SC)nc(N3CCOCC3)c2CO1 (stereo unspecified)	0	53*	6	-1	-2	-4
CCn1c(=NC(=O)C2COc3ccccc3O2)sc2c(OC)ccc(OC)c21 (stereo unspecified)	0	71*	-2	2	2	-1
CNC(=O)C(=O)NN=Cc1ccccn1	·	·	0	·	·	·
COC(=O)c1ccccc1-c1ccc(C(c2c(C)[nH][nH]c2=O)c2c(C)[nH][nH]c2=O)o1	0	0	4	0	29*	1
CS(=O)(=O)c1ncc(Cl)c(C(=O)Nc2ccc(OC(F)F)cc2)n1	0	54*	·	·	-15	-4
CC1=CC(=C2N=C(c3ccccc3)OC2=O)C=C(C)O1	0	10	1	0	-1	3
O=c1c2cc(F)ccc2sn1-c1ccccc1Cl	0	-4	·	-1	0	0
COc1cccc(C(=O)OCC(=O)NC23CC4CC(CC(C4)C2)C3)c1	0	26	3	0	3	-2
O=C(COC(=O)C(Cc1ccccc1)NC(=O)c1cccs1)NCc1ccccc1 (stereo unspecified)	0	59*	5	-1	1	-2
Oc1ccc(NCc2ccccc2OCc2ccccc2)cc1	0	7	0	-1	52*	0
COc1ccc(NC(=O)CCn2c(=S)[nH]c3ccccc3c2=O)cc1Cl	0	57*	·	0	0	-1
CC(=NOC(=O)c1cccc(C(F)(F)F)c1)c1sc(-c2ccccc2)nc1C	·	·	-121	·	·	·
O=C(/C=C/c1c[nH]c2ccccc12)c1cccc2ccccc12	0	-4	-7	1	30*	-2
NS(=O)(=O)c1ccc(NC(=O)CCC(=O)N2CCOCC2)cc1	0	58*	·	0	1	-3
Cc1[nH]n(-c2ccc([N+](=O)[O-])cc2)c(=O)c1C=NN1CCOCC1	·	·	13	·	·	·
CCC1=Nc2cc(C(=O)NCc3ccco3)ccc2Sc2ccc(C)cc21	0	57*	3	1	11	-5
Cc1cccc2cc(CN(CC3CCCO3)C(=O)NC3CCCCC3)c(=O)[nH]c12 (stereo unspecified)	0	68*	-6	2	-1	-3
CC(=NNC(=O)c1cccc(NN=C(C)c2ccccc2)c1)c1ccccc1	·	·	3	·	·	·
O=C(COC(=O)COc1ccc(Cl)cc1Br)NC1CCCCCC1	0	59*	0	0	2	-4
C[C@@H]1CN([C@H](C)CO)C(=O)CCCn2cc(nn2)CO[C@H]1CN(C)C(=O)c1ccccc1	0	70*	·	2	4	-5
O=C(c1ccc(Cl)s1)N1CCCC1	1	11	3	0	1	1
